Test: Toxicity liver stage against HepG2, at 10uM
Type: cell-based
Design: test concentration 10 uM, cell line HepG2-A16-CD81EGFP
Conditions: human, HepG2-A16-CD81EGFP cells; read-out: INHIBITION
Outline: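 Uninfected HepG2-A16-CD81EGFP cells, 3 × 10^3 per well, 1536-well, plated on prespotted compound at 10 μM final, parasite-free screening media added to match infected plates; puromycin 10 μM positive, DMSO 0.5% negative; run in parallel with 48 h PbLuc assay at 37 °C, 5% CO2; viability by CellTiter-Glo luminescence, normalized to controls.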

Compound | cytotoxicity at 10 µM
O=C(c1ccccc1Cl)N1CCN(CCc2ccccn2)CC1 | 5.75%
CC(C)CN1C(=O)COC[C@@H]1[C@H](O)c1ccc(NC(=O)C2CC2)cc1 | 5.76%
Cc1c(C2SCC(=O)Nc3c2c(O)nn3C2CCCCC2)cnn1C (stereo unspecified) | 0.618%
COc1ccc2c(ccn2CCC(=O)Nc2nc[nH]n2)c1 | -12.6%
COc1cccc(OC)c1C(=O)NCC(c1cccn1C)N1CCCC1 (stereo unspecified) | 6.89%
CCc1ccccc1NC(=O)C1CN(C(C)=O)C1 | 8.49%
O=C(c1cccnc1)N1CC(S(=O)(=O)c2ccc(Cl)cc2)C1 | -0.649%
COCC1c2c(cnn2C)CCN1C(=O)c1ccc2c(c1)OCO2 (stereo unspecified) | 3.74%
c1cc(CNCC2Cn3nncc3CO2)ccn1 (stereo unspecified) | 6.62%
CC(=O)N1CC(=O)N(c2cnn(C)c2)CC12CCN(Cc1ccco1)C2 (stereo unspecified) | 2.41%
CC1CCC2(CC1)Nc1ccccc1CO2 (stereo unspecified) | 4.81%
O=C(Cc1ccc2c(c1)OCC2)Nc1nc[nH]n1 | -2.94%
CN(C)S(=O)(=O)N1CCC2(COCc3cnc(-c4ccccc4)nc32)C1 (stereo unspecified) | -13.6%
O=c1cc(CN2CCCC2)nc2n1CCCN(Cc1ccsc1)C2 | -6.44%
CCN(Cc1nonc1C)C(=O)c1cc(C(F)(F)F)nn1C | 2.06%
COc1cc(NC(=O)NCC2CCCO2)cc(OC)c1OC (stereo unspecified) | -7.71%
Cc1nn(C)c2c(N3CCN(C(=O)C4CCCO4)CC3)ncnc12 (stereo unspecified) | 6.42%
O=S(=O)(c1ccc(N2CCCCC2)c2nonc12)N1CCCCC1 | 6.74%
O=C1CNc2ncnc(N3CCN(Cc4ccccc4)CC3)c2N1 | 9.76%
CCn1nc(C)c(NC(=O)c2cc(NC(=O)C3CC3)n(C)n2)c1C | -0.916%
Cc1ccc(-c2cc(C(F)(F)F)nc(N3CCOCC3)n2)s1 | 0.452%
CN1CCc2nc(C3CCCN(S(=O)(=O)c4ccccc4)C3)ncc2C1 (stereo unspecified) | 2.67%
CC(C)Nc1nc(O)cc(C(C)n2ncc3ccccc3c2=O)n1 (stereo unspecified) | 2.81%

Compound | cytotoxicity at 10 µM
CCN1CCN(c2cncc(Cl)n2)CC1 | 11.6%
CCN1CCCCC1C(=O)N1CCN(C(=O)OC)CC1 (stereo unspecified) | -4.81%
CC(C(=O)NCC(C)(C)c1ccc2c(c1)OCO2)n1ccnc1 (stereo unspecified) | 6.36%
Cc1cc(C)c(CNc2cnn(CC(O)CN(C)C)c2)c(C)c1 (stereo unspecified) | 15%
CN(Cc1nc2ccccc2[nH]1)C(=O)C(C)(C)n1cc(Cl)cn1 | 6.16%
Cc1noc(CN(C)c2ccccc2)n1 | 8.82%
COc1ccccc1OCC(=O)NS(=O)(=O)c1cccnc1 | -4.69%
O=C(c1coc(-c2ccccc2)n1)N1CCS(=O)(=O)CC1 | 11.4%
CCNC(=O)NC(=O)C(C)Nc1ccccc1OCCOC (stereo unspecified) | 4%
COc1ccc(C(CO)NC(=O)Nc2cccc(F)c2)cc1 (stereo unspecified) | -4.82%
Cc1noc(C)c1CN1CCC(N(C)Cc2noc(C(C)C)n2)C1 (stereo unspecified) | -6.37%
Cc1ncccc1CNCC1CCc2nnc(C(C)C)n2C1 (stereo unspecified) | -6.27%
O=C(CCc1ccc(Cl)s1)N1CCCC(N2CCNC2=O)C1 (stereo unspecified) | 1.09%
CCSc1ccc(C(=O)N2CCCCC2C(=O)NC(C)(C)C)cn1 (stereo unspecified) | -7.69%
COCc1ccccc1C(=O)N1CCn2c(nnc2C(C)C)C1 | 2.91%
CC(NCc1cnc(C2CCC2)s1)c1cccc(-n2ccnc2)c1 (stereo unspecified) | 4.12%
Cc1nc(C(C)C)sc1C(=O)NCCn1ccnc1 | 1.28%
Cc1nn(C)c(C)c1CC(=O)NCc1cccnc1OC1CCCC1 | -0.527%
O=C(NC1(c2nccs2)CCCC1)c1cc(C2CC2)[nH]n1 | 2%
CC(C)(C)Oc1ccccc1CNC(=O)C1CCCOC1 (stereo unspecified) | 0.997%
CCN(C(=O)NCc1ccc(C)cc1OC)C(C)c1cccnc1 (stereo unspecified) | 6.32%
O=C(c1cnccn1)N1CCC(CN2CCOCC2)CC1 | 4.55%
Cc1nn(C)c(Oc2cccc(F)c2)c1NC(=O)C1CCCO1 (stereo unspecified) | -7.64%

Compound | cytotoxicity at 10 µM
Cc1nc(CNC(=O)c2oc3ccccc3c2CN(C)C)oc1C | 9.46%
CN(CC1CC1)C(=O)CN(Cc1cccc(O)c1)C1CCC(O)CC1 (stereo unspecified) | -1.21%
O=C(Nc1cccnc1)N1CCC(n2ccc(C(F)(F)F)n2)CC1 | -6.08%
CCc1noc(C(C)N2CCC(NC(=O)c3ccc(C)s3)CC2)n1 (stereo unspecified) | -9.9%
CCN(C(=O)COC)C(c1cccnc1)c1cc(C)cc(C)c1 (stereo unspecified) | -20.9%
Cc1cc(N2CCN(CCO)CC2)nc(-c2ccncc2)n1 | -1.25%
Cc1cc(F)ccc1CNCCn1cccn1 | -10.2%
O=C(c1cnccn1)N1CC[C@H]2C[C@@H](c3ccncn3)O[C@@H]2C1 | -78.5%
CN1CCCC2(CCN(C(=O)c3ccncc3)C2)C1 (stereo unspecified) | -68.3%
CCOCC1CC2(CCN(Cc3ccccn3)CC2)CO1 (stereo unspecified) | -0.671%
CCCc1cncnc1N1CCC(NCc2ccc(O)cc2)CC1 | 3.8%
CCc1cnc(NCc2nc(CSC)no2)nc1 | 7.15%
N#CC1(c2ccccc2)CCN(C(=O)CN2C(=O)CCNC2=O)CC1 | 0.172%
COc1ccc(C)cc1-n1cnnc1C1CCCN(C)C1 (stereo unspecified) | 6.43%
CCN1CC(CN(C)Cc2nc(-c3cccc(Cl)c3)oc2C)CC1=O (stereo unspecified) | 6.9%
CCc1oc(C(=O)NC(C)Cc2cnccn2)cc1CN1CCCC1 (stereo unspecified) | -5.28%
CCN(Cc1noc(C2CCC2)n1)C(=O)c1cn2ccsc2n1 | 5.44%
CCn1cc(-c2c(C)c(C3CCOC(C)(C)C3)nc(N)c2C#N)cn1 (stereo unspecified) | -10.3%
Cc1nn(C)c2ncnc(N3CCC(O)(CN4CCCC4)CC3)c12 | 2.68%
Cc1cc(CNc2cncc(C(=O)N(C)C)n2)c2[nH]c(C)c(C)c2c1 | -12.2%
CC(C)n1cc(C(=O)N2CCC(n3cc(C(C)(C)C)nn3)CC2)cn1 | 1.19%
CN1C(=O)C(c2ccccc2)CC12CCN(CCN)CC2 (stereo unspecified) | 8.67%
CCCc1nc(CN(CC)C(=O)c2ccc3[nH]cnc3c2)no1 | 3.98%

Compound | cytotoxicity at 10 µM
COc1ccc(/C=C/CN2CCC3(CC2)CN(C)C(=O)O3)cc1 | -2.11%
Cc1cc(CN(C)C(=O)C(c2ccccc2F)N(C)C)ccn1 (stereo unspecified) | 2.78%
O=C(c1nc(=O)[nH]c2ccccc12)N1CCCC(CC2CC2)(C(=O)O)C1 (stereo unspecified) | 6.56%
COCC(NC(=O)c1cc(NC(C)=O)ccc1Cl)c1ccnn1C (stereo unspecified) | -2.22%
Cc1nn(C)cc1-c1ccnc(N(C)Cc2ccc(F)cc2)n1 | -3.85%
CNc1ccnc(N2C[C@@H](C)[C@](O)(C3CCC3)C2)n1 | -10.1%
CCOc1ccc(C(=O)CCC(=O)N(C)Cc2snnc2C)cc1C | -2.29%
CC(Cn1cccn1)n1cnc2cccc(F)c2c1=O (stereo unspecified) | -0.288%
CCC[C@H]1CN(C(=O)c2cc(-c3cccs3)n(C)n2)C[C@@H]1N | -1.02%
OC1(CN2CCCCC2)CCN(Cc2c[nH]c(CC3CCCC3)n2)C1 (stereo unspecified) | -13%
CCCc1nnc(N2CCN(c3cccc(C)c3C)CC2)o1 | 9.59%
Cc1c(C2CCOC(C)(C)C2)nc(N)c(C#N)c1-c1ccc(O)cc1 (stereo unspecified) | 22.8%
O=C1CC(C(=O)O)C2(CCN(C(=O)NCc3ccc(Cl)cc3)CC2)N1 (stereo unspecified) | 7.66%
Cc1ncnc(NCc2cc3n(n2)CCCN(S(C)(=O)=O)C3)c1C | -8.42%
CC(=O)Nc1ccc(CNC2CC(=O)N(Cc3cccc(F)c3)C2)cc1 (stereo unspecified) | -6.98%
CCn1nc(CC(C)C)cc1C(=O)N1C[C@H](O)[C@@H](N2CCCCC2)C1 | 20.7%
CCOCCn1nc(C)cc1C(=O)N1CC[C@](C)(O)[C@H](C)C1 | -6.34%
c1cn(Cc2nnc(C3CCN(C4CCOCC4)CC3)n2C2CC2)cn1 | 0.442%
Cc1nc(N)cc(C2CN(C(=O)c3ccn(C)n3)CCO2)n1 (stereo unspecified) | 0.0241%
C=Cn1ncc(CN2C[C@@H]3CCCN3C[C@H]2CCSC)c1C | -4.12%
Cc1cc(C(=O)N2CCCC(c3cc(C(F)(F)F)[nH]n3)C2)[nH]n1 (stereo unspecified) | -6.79%
CC(C)n1ncc2cc(NC(=O)N3CCC(CO)CC3)cnc21 | -14.5%
CC(C)c1nc(CN2CCCC2Cn2cncn2)no1 (stereo unspecified) | -7.3%

Compound | cytotoxicity at 10 µM
COc1ccc(OC2CCN(C(=O)c3ccc(C)[nH]c3=O)CC2)cc1 | -3.22%
NC(=O)CN1CCCN(C(=O)CCOc2ccccc2Cl)CC1 | -6.73%
CCCc1noc(CCC(=O)N2CCCC2c2cccs2)n1 (stereo unspecified) | -14.4%
CN1CCCCC1c1cncc(Cl)n1 (stereo unspecified) | 0.995%
O=S(=O)(NCC1OCCc2cn(CC3CCOCC3)nc21)C1CC1 (stereo unspecified) | 11.2%
Cc1ccc(Nc2ncnc3c2CCN(CC2CCOC2)CC3)cc1 (stereo unspecified) | 5.32%
O=C(C1=CCCC1)N1CCO[C@H]2[C@@H](Oc3ccccn3)CC[C@@H]21 | 0.179%
Cc1cnc(N2C[C@H]3CCN(CC4CC4)C[C@@H]3C2)nc1 | 7.55%
O=C(O)c1cc2c(nc1NCC1CC1)CCN(C1CCOC1)CC2 (stereo unspecified) | 7.83%
c1ccc(COC[C@H]2CC[C@H]3[C@H](CCN3Cc3cccnc3)O2)nc1 | -80.2%
Cc1noc(C)c1CN1CC[C@H]2OCC[C@@]2(C(=O)N(C)C)C1 | -76.5%
CC(C)C(=O)N1CCC2(CN(CC3CCCC3)C2)C1 | 3.86%
COCCNC(=O)C1CN(Cc2nccs2)Cc2ccnn2C1 (stereo unspecified) | -72.7%
N#Cc1cccc(CN2CC[C@@H]3[C@@H]2CC(=O)N3Cc2ccncc2)c1 | -73.7%
Cc1noc(C)c1CN1CCO[C@H]2CNC[C@H]21 | 5.4%
O=C(c1cccnc1)N1CCCC2(COCCN(c3ccccc3)C2)C1 (stereo unspecified) | 2.17%
CCS(=O)(=O)N1CCCC2(COCCN(c3nnc(C)o3)C2)C1 (stereo unspecified) | 8.88%
O=C(COC1CCCC1)N1C[C@@H]2CN(Cc3ccoc3)CCO[C@@H]2C1 | 4.65%
CCCS(=O)(=O)N1CCN(CCOC)c2nc(C)ccc2C1 | 8.07%
